In ChEMBL document CHEMBL1781919, “Synthesis and anticonvulsant properties of 1-(amino-N-arylmethanethio)-3-(1-substituted benzyl-2, 3-dioxoindolin-5-yl) urea derivatives” (Eur J Med Chem, 2011) one finds logP and Activity data, which are given here for seven compounds.

Active and inactive are the calls of the source. No cut-off for these calls is given here.

A short description of data set [1]: Octanol-phosphate buffer partition coefficient, log P of the compound. It is filed as physicochemical. The essentials:
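Octanol and phosphate buffer partition run at room temperature (29 °C). After separation, the phases are membrane-filtered and drug in the aqueous phase is measured by UV. PC = (Ct − Ca)/Ca, where Ct is total drug concentration and Ca is aqueous-phase concentration.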

The subject of data set [2] is Mus musculus. As to the kind of experiment: Anticonvulsant activity in mouse assessed as protection against maximal electroshock-induced seizures at 30 mg/kg, ip after 0.5 hrs. It is filed as functional, organism-based. On the set-up: dose 30 mg/kg. The essentials:
(§1)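 Mouse Test 1: i.p. dosing at 0.01 mL/g. Sets of one, three and one animals receive 30, 100 and 300 mg/kg respectively, each tested at 0.5 h and 4.0 h. Score is N/F, the number of animals protected over the number tested. Screening performed by NINDS following the ADD program protocol.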
(In general: Protection in the maximal electroshock model is a classic sign of anticonvulsant action.)

The test system of data set [3] is Mus musculus. The data set is described as follows: Anticonvulsant activity in mouse assessed as protection against maximal electroshock-induced seizures at 30 mg/kg, ip after 4 hrs. The format is functional, organism-based. On the set-up: dose 30 mg/kg. The essentials: as §1
For data set [4], the system named is Mus musculus. As to the kind of experiment: Anticonvulsant activity in mouse assessed as protection against maximal electroshock-induced seizures at 100 mg/kg, ip after 0.5 hrs. It is filed as functional, organism-based. On the set-up: dose 100 mg/kg. The essentials:
as §1

In data set [5] the test system is Mus musculus. The data set is described as follows: Anticonvulsant activity in mouse assessed as protection against maximal electroshock-induced seizures at 100 mg/kg, ip after 4 hrs. The format is functional, organism-based. On the set-up: dose 100 mg/kg. The essentials:
as §1

The test system of data set [6] is Mus musculus. As to the kind of experiment: Anticonvulsant activity in mouse assessed as protection against maximal electroshock-induced seizures at 300 mg/kg, ip after 0.5 hrs. It is filed as functional, organism-based. On the set-up: dose 300 mg/kg. The essentials: as §1
Data set [7] has as its system Mus musculus. As to the kind of experiment: Anticonvulsant activity in mouse assessed as protection against maximal electroshock-induced seizures at 300 mg/kg, ip after 4 hrs. The format is functional, organism-based. The arrangement: dose 300 mg/kg. The essentials: as §1
Data set [8] deals with Mus musculus. As to the kind of experiment: Anticonvulsant activity in mouse assessed as protection against subcutaneous pentylenetetrazole-induced seizures at 30 mg/kg, ip after 0.5 hrs. The format is functional, organism-based. The arrangement: dose 30 mg/kg.
Data set [9] concerns Mus musculus. The data set is described as follows: Anticonvulsant activity in mouse assessed as protection against subcutaneous pentylenetetrazole-induced seizures at 30 mg/kg, ip after 4 hrs. The format is functional, organism-based. The arrangement: dose 30 mg/kg.
Data set [10] has as its system Mus musculus. As to the kind of experiment: Anticonvulsant activity in mouse assessed as protection against subcutaneous pentylenetetrazole-induced seizures at 100 mg/kg, ip after 0.5 hrs. The arrangement: dose 100 mg/kg. It is filed as functional, organism-based.
Data set [11] has as its system Mus musculus. The data set is described as follows: Anticonvulsant activity in mouse assessed as protection against subcutaneous pentylenetetrazole-induced seizures at 100 mg/kg, ip after 4 hrs. It is filed as functional, organism-based. On the set-up: dose 100 mg/kg.
Data set [12] concerns Mus musculus. The data set is described as follows: Anticonvulsant activity in mouse assessed as protection against subcutaneous pentylenetetrazole-induced seizures at 300 mg/kg, ip after 0.5 hrs. It is filed as functional, organism-based. The arrangement: dose 300 mg/kg.
Data set [13] concerns Mus musculus. The data set is described as follows: Anticonvulsant activity in mouse assessed as protection against subcutaneous pentylenetetrazole-induced seizures at 300 mg/kg, ip after 4 hrs. The format is functional, organism-based. On the set-up: dose 300 mg/kg.
The subject of data set [14] is Mus musculus. The data set is described as follows: Neurotoxicity in mouse assessed as minimum motor impairment at 30 mg/kg, ip after 0.5 hrs by rotarod test. The format is toxicity, organism-based. The arrangement: dose 30 mg/kg, route intraperitoneal. The conditions noted are these: in vivo. The essentials: (§2)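 Rotorod test for minimal motor impairment in mice given 30, 100 or 300 mg/kg i.p. at 0.01 mL/g, using sets of one, three and one animals, at 0.5 h and 4.0 h. Animals are observed at each dose and time. Score is N/F, the number showing toxicity over the number tested.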

Data set [15] concerns Mus musculus. The data set is described as follows: Neurotoxicity in mouse assessed as minimum motor impairment at 30 mg/kg, ip after 4 hrs by rotarod test. It is filed as toxicity, organism-based. On the set-up: dose 30 mg/kg, route intraperitoneal. The note with it: in vivo. The essentials:
as §2

Data set [16] relates to Mus musculus. The data set is described as follows: Neurotoxicity in mouse assessed as minimum motor impairment at 100 mg/kg, ip after 0.5 hrs by rotarod test. It is filed as toxicity, organism-based. On the set-up: dose 100 mg/kg, route intraperitoneal. The note with it: in vivo. The essentials: as §2
(In the rotarod test animals must keep their balance on a rotating rod.)

Data set [17] deals with Mus musculus. As to the kind of experiment: Neurotoxicity in mouse assessed as minimum motor impairment at 100 mg/kg, ip after 4 hrs by rotarod test. The conditions noted are these: in vivo. The format is toxicity, organism-based. The arrangement: dose 100 mg/kg, route intraperitoneal. The essentials:
as §2

In data set [18] the test system is Mus musculus. The data set is described as follows: Neurotoxicity in mouse assessed as minimum motor impairment at 300 mg/kg, ip after 0.5 hrs by rotarod test. The format is toxicity, organism-based. On the set-up: dose 300 mg/kg, route intraperitoneal. The note with it: in vivo. The essentials: as §2
Data set [19] has as its system Mus musculus. As to the kind of experiment: Neurotoxicity in mouse assessed as minimum motor impairment at 300 mg/kg, ip after 4 hrs by rotarod test. It is filed as toxicity, organism-based. On the set-up: dose 300 mg/kg, route intraperitoneal. The conditions noted are these: in vivo. The essentials:
as §2

Regarding `Cc1ccc(NC(=S)NC(=O)Nc2ccc3c(c2)C(=O)C(=O)N3Cc2ccccc2Cl)cc1`, the log partition coefficient (logP) in [1] came to 3.73. For the same compound, the result in the data set on Mus musculus [2], in the data set with Mus musculus [3], in the data set with Mus musculus [4], in the data set on Mus musculus [5], in the data set on Mus musculus [6] and in the data set with Mus musculus [7] was inactive. The outcome with Mus musculus [8], in the data set with Mus musculus [9], in the data set on Mus musculus [10], with Mus musculus [11], in the data set on Mus musculus [12] and with Mus musculus [13] was inactive. Also, the Activity entry with Mus musculus [14], with Mus musculus [15], in the data set on Mus musculus [16], in the data set with Mus musculus [17], in the data set on Mus musculus [18] and with Mus musculus [19] was “Non-toxic” in each case.

As for `COc1cccc(NC(=S)NC(=O)Nc2ccc3c(c2)C(=O)C(=O)N3Cc2ccccc2)c1`, the log partition coefficient (logP) in data set [1] amounted to 2.4. Moreover, the outcome in the data set on Mus musculus [2], in the data set with Mus musculus [3], with Mus musculus [4], in the data set with Mus musculus [5], with Mus musculus [6] and with Mus musculus [7] was inactive. Further, the outcome with Mus musculus [8], in the data set with Mus musculus [9], in the data set with Mus musculus [10], in the data set with Mus musculus [11], with Mus musculus [12] and in the data set with Mus musculus [13] was inactive. Also, the Activity result in the data set with Mus musculus [14], in the data set on Mus musculus [15], with Mus musculus [16], in the data set on Mus musculus [17], with Mus musculus [18] and with Mus musculus [19] was “Non-toxic” each time.

For the compound `O=C(NC(=S)Nc1ccccc1)Nc1ccc2c(c1)C(=O)C(=O)N2Cc1ccccc1`, the logP in data set [1] was found to be 2.48. Also, the result in the data set with Mus musculus [2], in the data set with Mus musculus [3], in the data set on Mus musculus [4], in the data set on Mus musculus [5], with Mus musculus [6] and in the data set on Mus musculus [7] was inactive. Further, the outcome in the data set with Mus musculus [8], with Mus musculus [9], in the data set on Mus musculus [10], in the data set with Mus musculus [11], in the data set on Mus musculus [12] and in the data set with Mus musculus [13] was inactive. For the same compound, the Activity result with Mus musculus [14], with Mus musculus [15], in the data set with Mus musculus [16], with Mus musculus [17], in the data set on Mus musculus [18] and in the data set with Mus musculus [19] was “Non-toxic” in each case.

Consider `O=C(NC(=S)Nc1ccccc1Cl)Nc1ccc2c(c1)C(=O)C(=O)N2Cc1ccccc1Cl`, for which the log partition coefficient (logP) in data set [1] stood at 3.98. Moreover, the result with Mus musculus [2], in the data set on Mus musculus [3], in the data set with Mus musculus [4], in the data set with Mus musculus [5], in the data set with Mus musculus [6] and with Mus musculus [7] was inactive. The result in the data set with Mus musculus [8], in the data set with Mus musculus [9], in the data set on Mus musculus [10], in the data set with Mus musculus [11], with Mus musculus [12] and in the data set on Mus musculus [13] was inactive. Moreover, the Activity result in the data set with Mus musculus [14], in the data set on Mus musculus [15], in the data set on Mus musculus [16], with Mus musculus [17], with Mus musculus [18] and with Mus musculus [19] was “Non-toxic” in each case.

On to `Cc1cccc(NC(=S)NC(=O)Nc2ccc3c(c2)C(=O)C(=O)N3Cc2ccccc2)c1`, for which the logP in data set [1] was determined as 2.92. Also, the outcome in the data set on Mus musculus [2], in the data set on Mus musculus [3], with Mus musculus [4], in the data set on Mus musculus [5], in the data set with Mus musculus [6] and with Mus musculus [7] was inactive. The outcome in the data set with Mus musculus [8], in the data set with Mus musculus [9], with Mus musculus [10], in the data set with Mus musculus [11], in the data set on Mus musculus [12] and with Mus musculus [13] was inactive. For the same compound, the Activity result in the data set with Mus musculus [14], in the data set with Mus musculus [15], in the data set with Mus musculus [16], with Mus musculus [17], with Mus musculus [18] and with Mus musculus [19] was “Non-toxic” in each case.

As to `COc1ccc(NC(=S)NC(=O)Nc2ccc3c(c2)C(=O)C(=O)N3Cc2ccccc2Cl)cc1`, the lipophilicity (logP) in [1] amounted to 3.24. In addition, the result in the data set on Mus musculus [2], in the data set with Mus musculus [3], with Mus musculus [4], with Mus musculus [5], in the data set with Mus musculus [6] and in the data set with Mus musculus [7] was inactive. In addition, the result in the data set on Mus musculus [8], in the data set on Mus musculus [9], in the data set with Mus musculus [10], in the data set on Mus musculus [11], in the data set on Mus musculus [12] and in the data set with Mus musculus [13] was inactive. Besides, the Activity entry in the data set on Mus musculus [14], with Mus musculus [15], in the data set with Mus musculus [16], in the data set with Mus musculus [17], with Mus musculus [18] and in the data set on Mus musculus [19] was “Non-toxic” in each case.

Turning to `Cc1cccc(NC(=S)NC(=O)Nc2ccc3c(c2)C(=O)C(=O)N3Cc2ccccc2Cl)c1`, the logP in [1] is 3.72. The result in the data set with Mus musculus [2], with Mus musculus [3], in the data set on Mus musculus [4], with Mus musculus [5], in the data set with Mus musculus [6] and with Mus musculus [8] was inactive. In addition, the result in the data set on Mus musculus [9], in the data set with Mus musculus [10], in the data set with Mus musculus [11] and in the data set on Mus musculus [12] was inactive. Besides, the outcome with Mus musculus [7] and in the data set with Mus musculus [13] was Active. Also, the Activity entry in the data set with Mus musculus [14], in the data set with Mus musculus [15], in the data set with Mus musculus [16], in the data set with Mus musculus [17], with Mus musculus [18] and in the data set with Mus musculus [19] was “Non-toxic” each time.

One may read the logP as a log measure of how a compound divides between an organic and an aqueous phase. A high value points to higher lipophilicity.
